Test results: ChEMBL document CHEMBL3525944, “Nonlinear pharmacokinetics of 5-methoxy-N,N-dimethyltryptamine in mice” (Drug Metab Dispos, 2011)

Legend:
[1] = Bioavailability in wild-type FVB/N mouse at 20 mg/kg, ip by LC-MS/MS analysis; format: ADME, organism-based; details: in vivo
[2] = test system: Mus musculus; experiment: AUC (0 to infinity) in CYP2D6-humanized transgenic FVB/N mouse at 2 mg/kg, iv by LC-MS/MS analysis; format: ADME, organism-based, Plasma; set-up: time infinity, dose 2 mg/kg, route intravenous; details: in vivo
[3] = test system: Mus musculus; experiment: AUC (0 to infinity) in CYP2D6-humanized transgenic FVB/N mouse at 10 mg/kg, iv by LC-MS/MS analysis; format: ADME, organism-based, Plasma; set-up: time infinity, dose 10 mg/kg, route intravenous; details: in vivo
[4] = test system: Mus musculus; experiment: AUC (0 to infinity) in CYP2D6-humanized transgenic FVB/N mouse at 20 mg/kg, iv by LC-MS/MS analysis; format: ADME, organism-based, Plasma; set-up: time infinity, dose 20 mg/kg, route intravenous; details: in vivo
[5] = test system: Mus musculus; experiment: Dose normalized AUC (0 to infinity) in CYP2D6-humanized transgenic FVB/N mouse at 2 mg/kg, iv by LC-MS/MS analysis; format: ADME, organism-based; set-up: dose 2 mg/kg, route intravenous; details: in vivo
[6] = test system: Mus musculus; experiment: Dose normalized AUC (0 to infinity) in CYP2D6-humanized transgenic FVB/N mouse at 10 mg/kg, iv by LC-MS/MS analysis; format: ADME, organism-based; set-up: dose 10 mg/kg, route intravenous; details: in vivo
[7] = test system: Mus musculus; experiment: Dose normalized AUC (0 to infinity) in CYP2D6-humanized transgenic FVB/N mouse at 20 mg/kg, iv by LC-MS/MS analysis; format: ADME, organism-based; set-up: dose 20 mg/kg, route intravenous; details: in vivo
[8] = Clearance in CYP2D6-humanized transgenic FVB/N mouse at 2 mg/kg, iv by LC-MS/MS analysis; format: ADME, organism-based; set-up: dose 2 mg/kg, route intravenous; details: in vivo
[9] = Clearance in CYP2D6-humanized transgenic FVB/N mouse at 10 mg/kg, iv by LC-MS/MS analysis; format: ADME, organism-based; set-up: dose 10 mg/kg, route intravenous; details: in vivo
[10] = Clearance in CYP2D6-humanized transgenic FVB/N mouse at 20 mg/kg, iv by LC-MS/MS analysis; format: ADME, organism-based; set-up: dose 20 mg/kg, route intravenous; details: in vivo
[11] = Volume of distribution at steady state in CYP2D6-humanized transgenic FVB/N mouse at 2 mg/kg, iv by LC-MS/MS analysis; format: ADME, organism-based; set-up: dose 2 mg/kg, route intravenous; details: in vivo, read-out: Vdss
Summary of the method: (§1)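 Male 8-week FVB/N wild-type or CYP2D6-humanized mice (25-30 g) given 5-MeO-DMT oxalate in saline i.v. at 5 µL/g body weight. Serum collected 0-180 min, N = 3 per time point, proteins precipitated with ice-cold acetonitrile containing internal standard, LC-MS/MS. Noncompartmental analysis of composite mean data; t1/2 = 0.693/terminal slope; Vss = CL×AUMC/AUC, CL = dose/AUC0→∞.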

[12] = Volume of distribution at steady state in CYP2D6-humanized transgenic FVB/N mouse at 10 mg/kg, iv by LC-MS/MS analysis; format: ADME, organism-based; set-up: dose 10 mg/kg, route intravenous; details: in vivo, read-out: Vdss; summary of the method: as §1
[13] = Volume of distribution at steady state in CYP2D6-humanized transgenic FVB/N mouse at 20 mg/kg, iv by LC-MS/MS analysis; format: ADME, organism-based; set-up: dose 20 mg/kg, route intravenous; details: in vivo, read-out: Vdss; summary of the method: as §1
[14] = Half life in CYP2D6-humanized transgenic FVB/N mouse at 2 mg/kg, iv by LC-MS/MS analysis; format: ADME, organism-based; set-up: dose 2 mg/kg, route intravenous; details: in vivo
[15] = Half life in CYP2D6-humanized transgenic FVB/N mouse at 10 mg/kg, iv by LC-MS/MS analysis; format: ADME, organism-based; set-up: dose 10 mg/kg, route intravenous; details: in vivo
[16] = Half life in CYP2D6-humanized transgenic FVB/N mouse at 20 mg/kg, iv by LC-MS/MS analysis; format: ADME, organism-based; set-up: dose 20 mg/kg, route intravenous; details: in vivo
[17] = test system: Mus musculus; experiment: AUC (0 to infinity) in CYP2D6-humanized transgenic FVB/N mouse at 2 mg/kg, ip by LC-MS/MS analysis; format: ADME, organism-based, Plasma; set-up: time infinity, dose 2 mg/kg, route intraperitoneal; details: in vivo
[18] = test system: Mus musculus; experiment: AUC (0 to infinity) in CYP2D6-humanized transgenic FVB/N mouse at 10 mg/kg, ip by LC-MS/MS analysis; format: ADME, organism-based, Plasma; set-up: time infinity, dose 10 mg/kg, route intraperitoneal; details: in vivo
[19] = test system: Mus musculus; experiment: AUC (0 to infinity) in CYP2D6-humanized transgenic FVB/N mouse at 20 mg/kg, ip by LC-MS/MS analysis; format: ADME, organism-based, Plasma; set-up: time infinity, dose 20 mg/kg, route intraperitoneal; details: in vivo
[20] = test system: Mus musculus; experiment: Dose normalized AUC (0 to infinity) in CYP2D6-humanized transgenic FVB/N mouse at 2 mg/kg, ip by LC-MS/MS analysis; format: ADME, organism-based; set-up: dose 2 mg/kg, route intraperitoneal; details: in vivo
[21] = test system: Mus musculus; experiment: Dose normalized AUC (0 to infinity) in CYP2D6-humanized transgenic FVB/N mouse at 10 mg/kg, ip by LC-MS/MS analysis; format: ADME, organism-based; set-up: dose 10 mg/kg, route intraperitoneal; details: in vivo
[22] = test system: Mus musculus; experiment: Dose normalized AUC (0 to infinity) in CYP2D6-humanized transgenic FVB/N mouse at 20 mg/kg, ip by LC-MS/MS analysis; format: ADME, organism-based; set-up: dose 20 mg/kg, route intraperitoneal; details: in vivo
[23] = Tmax in CYP2D6-humanized transgenic FVB/N mouse at 2 mg/kg, ip by LC-MS/MS analysis; format: ADME, organism-based; set-up: dose 2 mg/kg, route intraperitoneal; details: in vivo
Summary of the method: (§2)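 Male 8-week FVB/N wild-type or CYP2D6-humanized mice given 5-MeO-DMT oxalate in saline i.p. at 10 µL/g body weight. Serum sampled 0-180 min, N = 4 per time point, processed by acetonitrile protein precipitation with internal standard, quantified by LC-MS/MS. Tmax taken as observed from composite mean serum concentration-time data.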

[24] = Tmax in CYP2D6-humanized transgenic FVB/N mouse at 10 mg/kg, ip by LC-MS/MS analysis; format: ADME, organism-based; set-up: dose 10 mg/kg, route intraperitoneal; details: in vivo; summary of the method: as §2
[25] = Tmax in CYP2D6-humanized transgenic FVB/N mouse at 20 mg/kg, ip by LC-MS/MS analysis; format: ADME, organism-based; set-up: dose 20 mg/kg, route intraperitoneal; details: in vivo; summary of the method: as §2
[26] = Cmax in CYP2D6-humanized transgenic FVB/N mouse at 2 mg/kg, ip by LC-MS/MS analysis; format: ADME, organism-based; set-up: dose 2 mg/kg, route intraperitoneal; details: in vivo
[27] = Cmax in CYP2D6-humanized transgenic FVB/N mouse at 10 mg/kg, ip by LC-MS/MS analysis; format: ADME, organism-based; set-up: dose 10 mg/kg, route intraperitoneal; details: in vivo
[28] = Cmax in CYP2D6-humanized transgenic FVB/N mouse at 20 mg/kg, ip by LC-MS/MS analysis; format: ADME, organism-based; set-up: dose 20 mg/kg, route intraperitoneal; details: in vivo
[29] = Bioavailability in CYP2D6-humanized transgenic FVB/N mouse at 2 mg/kg, ip by LC-MS/MS analysis; format: ADME, organism-based; details: in vivo
[30] = Bioavailability in CYP2D6-humanized transgenic FVB/N mouse at 10 mg/kg, ip by LC-MS/MS analysis; format: ADME, organism-based; details: in vivo
[31] = test system: Mus musculus; experiment: AUC (0 to infinity) in wild-type FVB/N mouse at 20 mg/kg, iv by LC-MS/MS analysis; format: ADME, organism-based, Plasma; set-up: time infinity, dose 20 mg/kg, route intravenous; details: in vivo
[32] = Bioavailability in CYP2D6-humanized transgenic FVB/N mouse at 20 mg/kg, ip by LC-MS/MS analysis; format: ADME, organism-based; details: in vivo
[33] = Ratio of drug level in brain to serum in wild-type FVB/N mouse at 10 mg/kg, ip by LC-MS/MS analysis; format: ADME, organism-based; set-up: dose 10 mg/kg, route intraperitoneal
Summary of the method: (§3)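 Mice dosed i.p. with 5-MeO-DMT in saline and killed at 20, 30 or 60 min. Brain homogenized in ice-cold saline and extracted liquid-liquid; serum processed by acetonitrile precipitation. Both quantified by LC-MS/MS (brain range 4.1-3000 nM). Ratio is brain over serum concentration at the same time point.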

[34] = Ratio of drug level in brain to serum in CYP2D6-humanized transgenic FVB/N mouse at 10 mg/kg, ip by LC-MS/MS analysis; format: ADME, organism-based; set-up: dose 10 mg/kg, route intraperitoneal; summary of the method: as §3
[35] = Ratio of drug level in brain to serum in wild-type FVB/N mouse at 20 mg/kg, ip by LC-MS/MS analysis; format: ADME, organism-based; set-up: dose 20 mg/kg, route intraperitoneal; summary of the method: as §3
[36] = Ratio of drug level in brain to serum in CYP2D6-humanized transgenic FVB/N mouse at 20 mg/kg, ip by LC-MS/MS analysis; format: ADME, organism-based; set-up: dose 20 mg/kg, route intraperitoneal; summary of the method: as §3

Structure (SMILES): COc1ccc2[nH]cc(CCN(C)C)c2c1.O=C(O)C(=O)O
- bioavailability [1]: 71%
- AUC [2]: 49.1 µmol·min/L
- AUC [3]: 369 µmol·min/L
- AUC [4]: 866 µmol·min/L
- AUC/dose [5]: 5.36 kg·min/L
- AUC/dose [6]: 8.1 kg·min/L
- AUC/dose [7]: 9.45 kg·min/L
- clearance [8]: 190 mL/min/kg
- clearance [9]: 120 mL/min/kg
- clearance [10]: 110 mL/min/kg
- Vd [11]: 2.55 L/kg
- Vd [12]: 1.68 L/kg
- Vd [13]: 2.18 L/kg
- half-life [14]: 8.4 min
- half-life [15]: 12 min
- half-life [16]: 12 min
- AUC [17]: 20.9 µmol·min/L
- AUC [18]: 225 µmol·min/L
- AUC [19]: 569 µmol·min/L
- AUC/dose [20]: 2.28 kg·min/L
- AUC/dose [21]: 4.92 kg·min/L
- AUC/dose [22]: 6.2 kg·min/L
- Tmax [23]: 3 min
- Tmax [24]: 5 min
- Tmax [25]: 5 min
- Cmax [26]: 1.01 µM
- Cmax [27]: 8.93 µM
- Cmax [28]: 18.3 µM
- bioavailability [29]: 42.5%
- bioavailability [30]: 61%
- AUC [31]: 920 µmol·min/L
- bioavailability [32]: 65.6%
- Kp [33]: 1.8
- Kp [34]: 1.2
- Kp [35]: 2.7
- Kp [36]: 3.2
